Where only a bound is given, the exact number is not on record here.

The values below come from ChEMBL document CHEMBL1127464, “Inhibitors of HIV-1 proteinase containing 2-heterosubstituted 4-amino-3-hydroxy-5-phenylpentanoic acid: synthesis, enzyme inhibition, and antiviral activity” (J Med Chem, 1994).

For test [1], the system named is Human immunodeficiency virus 1. Kind of test: Antiviral activity by observing cytopathic effect induced by HIV-1 strain IIIB in de novo infected MT-4 cells. The class given is functional, organism-based. To be noted: Human immunodeficiency virus 1, MT4. (Cytopathic effects are the visible damage that an infection or toxin causes in cultured cells.)
Test [2] addresses Human immunodeficiency virus type 1 protease (Human immunodeficiency virus 1, UniProt Q72874). Briefly: Inhibitory constant against HIV-1 protease. The gist of the method:
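HIV-1 proteinase expressed in E. coli JM 105 and purified to homogeneity. Initial rates were taken from the absorbance decrease at 298 nm. IC50 came from a fit of the initial velocities. Ki was derived from IC50 accounting for enzyme, substrate and Km. Mean of two determinations.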

Consider `CCOC(=O)[C@@H](NC(=O)[C@H](NCc1ccccc1)[C@H](O)[C@H](Cc1ccccc1)NC(=O)[C@@H](NC(=O)OCc1ccccc1)C(C)C)C(C)C`, for which the IC50 (usually the midpoint of a concentration-inhibition curve) in test [1] is above 3000 nM. Also, in test [2], the Ki – broadly, a dissociation constant, usually derived from enzyme kinetics or from competition with a known ligand – was determined as 1200 nM.

As for `CC(C)C[C@H](NC(=O)OCc1ccccc1)C(=O)N[C@@H](Cc1ccccc1)[C@@H](O)[C@@H](NCc1ccccc1)C(=O)N[C@H](C(=O)NCc1ccccc1)C(C)C`, the IC50 in test [1] was above 3000 nM. Moreover, the affinity in test [2] corresponds to a Ki of 65 nM.

For `CC(C)[C@H](NC(=O)[C@H](NCc1ccccc1)[C@H](O)[C@H](Cc1ccccc1)NC(=O)[C@H](CCC(N)=O)NC(=O)OCc1ccccc1)C(=O)NCc1ccccc1`, the IC50 in test [1] turned out to be 2000 nM. In test [2], this compound returned a Ki of 45 nM.

`CC(C)[C@H](NC(=O)OCc1ccccc1)C(=O)N[C@@H](Cc1ccccc1)[C@@H](O)[C@@H](NCc1ccccc1)C(=O)N[C@@H](C(=O)NCc1ccccc1)C(C)(C)C.CC(C)[C@H](NC(=O)OCc1ccccc1)C(=O)N[C@@H](Cc1ccccc1)[C@@H](O)[C@@H](NCc1ccccc1)C(=O)N[C@H](C(=O)NCc1ccccc1)C(C)(C)C` (stereo in doubt; 32(5:1)) displayed a Ki in test [2] of 20 nM.

In test [1], `CC(C)[C@H](NC(=O)OCc1ccccc1)C(=O)N[C@@H](Cc1ccccc1)[C@@H](O)[C@@H](NCc1ccccc1)C(=O)N[C@H](C(=O)NCc1nc2ccccc2[nH]1)C(C)C` returned an IC50 of 140 nM. In test [2], this compound gave a Ki of 13 nM.

In the case of `CC(C)[C@H](NC(=O)OCc1ccccc1)C(=O)N[C@@H](Cc1ccccc1)[C@@H](O)[C@@H](Nc1ccc(-c2ccccc2)cc1)C(=O)N[C@H](C(=O)NCc1ccccc1)C(C)C`, the IC50 in test [1] was above 3000 nM. The affinity in test [2], expressed as Ki, was 59 nM.

In test [1], `CC(C)[C@H](NC(=O)OCc1ccccc1)C(=O)N[C@@H](Cc1ccccc1)[C@@H](O)[C@@H](NC1CCCCC1)C(=O)N[C@H](C(=O)NCc1ccccc1)C(C)C` yielded an IC50 of 940 nM. This compound also had a Ki in test [2] of 33.5 nM.

`CC(C)[C@H](NC(=O)OCc1ccccc1)C(=O)N[C@@H](Cc1ccccc1)[C@@H](O)[C@@H](NCCc1ccccn1)C(=O)N[C@H](C(=O)NCc1ccccc1)C(C)C` had an IC50 in test [1] above 3000 nM. Besides, the inhibition constant Ki in test [2] came out at 200 nM.

`CC(C)C[C@H](NC(=O)[C@H](NCc1ccccc1)[C@H](O)[C@H](Cc1ccccc1)NC(=O)[C@@H](NC(=O)OCc1ccccc1)C(C)C)C(=O)NCc1ccccc1` came in with an IC50 in test [1] above 3000 nM. Besides, the Ki in test [2] worked out at 44 nM.

For the compound `CC(C)[C@H](NC(=O)OCc1ccccc1)C(=O)N[C@@H](Cc1ccccc1)[C@@H](O)[C@@H](NCc1ccccc1)C(=O)N[C@H](C(=O)NCCc1c[nH]c2ccccc12)C(C)C`, the IC50 in test [1] is above 3000 nM. In addition, the Ki in test [2] was found to be 10.6 nM.

As to `CC(C)[C@H](NC(=O)[C@H](NCc1ccccc1)[C@H](O)[C@H](Cc1ccccc1)NC(=O)[C@H](C)NC(=O)OCc1ccccc1)C(=O)NCc1ccccc1`, in test [1], the 50% inhibitory concentration (IC50) is above 3000 nM. This compound also had a Ki in test [2] of 34 nM.

With `CC(C)[C@H](NC(=O)c1ccc2ccccc2n1)C(=O)N[C@@H](Cc1ccccc1)[C@@H](O)[C@@H](NCc1ccccc1)C(=O)N[C@H](C(=O)NCc1ccccc1)C(C)C`, the IC50 in test [1] was found to be 1610 nM. Besides, the affinity in test [2], expressed as Ki, was 10.2 nM.

For `CC[C@@H](C)[C@H](NC(=O)OCc1ccccc1)C(=O)N[C@@H](Cc1ccccc1)[C@@H](O)[C@@H](NCc1ccccc1)C(=O)N[C@H](C(=O)NCc1ccccc1)C(C)C`, the IC50 in test [1] is above 3000 nM. The Ki in test [2] is 8.3 nM.

Compound `CC(C)[C@H](NC(=O)OCc1ccccc1)C(=O)N[C@@H](Cc1ccccc1)[C@@H](O)[C@@H](NCc1cccc2ccccc12)C(=O)N[C@H](C(=O)NCc1ccccc1)C(C)C` came in with an IC50 in test [1] above 3000 nM. For the same compound, in test [2], the inhibition constant Ki was determined as 26 nM.

For `CC(C)[C@H](NC(=O)OCc1ccccc1)C(=O)N[C@@H](Cc1ccccc1)[C@@H](O)[C@@H](NCc1ccc(Cl)cc1)C(=O)N[C@H](C(=O)NCc1nc2ccccc2[nH]1)C(C)C`, the IC50 in test [1] was 120 nM. This compound had a Ki in test [2] of 6.1 nM.

For the compound `CC(C)[C@H](NC(=O)[C@H](NCc1ccccc1)[C@H](O)[C@H](Cc1ccccc1)NC(=O)[C@@H](NC(=O)OCc1ccccc1)c1ccccc1)C(=O)NCc1ccccc1`, the IC50 in test [1] is above 3000 nM. For the same compound, the affinity in test [2], expressed as Ki, was 51 nM.

Take `CC(C)[C@H](NC(=O)[C@H](NCc1ccccc1)[C@H](O)[C@H](Cc1ccccc1)NC(=O)[C@H](Cc1cnc[nH]1)NC(=O)OCc1ccccc1)C(=O)NCc1ccccc1`: the IC50 in test [1] was above 3000 nM. Further, the Ki in test [2] stood at 29 nM.

Compound `CC(C)[C@H](NC(=O)OCc1ccccc1)C(=O)N[C@@H](Cc1ccccc1)[C@@H](O)[C@@H](NCc1ccc(Br)cc1)C(=O)N[C@H](C(=O)NCc1ccccc1)C(C)C` yielded an IC50 in test [1] of 350 nM. Further, the Ki in test [2] worked out at 23 nM.

For `CC(C)[C@H](NC(=O)OCc1ccccc1)C(=O)N[C@@H](Cc1ccccc1)[C@@H](O)[C@@H](SCc1ccccc1)C(=O)N[C@H](C(=O)NCc1ccccc1)C(C)C`, the IC50 in test [1] is 330 nM. For the same compound, affinity in test [2] was put at a Ki of 10 nM.

On to `CC(C)[C@H](NC(=O)[C@H](NCc1ccccc1)[C@H](O)[C@H](Cc1ccccc1)NC(=O)[C@H](CC(N)=O)NC(=O)OCc1ccccc1)C(=O)NCc1ccccc1`, for which the IC50 in test [1] was 1010 nM. Moreover, the affinity in test [2], expressed as Ki, was 10.4 nM.

The compound `CC(C)[C@H](NC(=O)[C@H](NCc1ccccc1)[C@H](O)[C@H](Cc1ccccc1)NC(=O)[C@H](Cc1c[nH]c2ccccc12)NC(=O)OCc1ccccc1)C(=O)NCc1ccccc1` returned an IC50 in test [1] above 3000 nM. In test [2], the Ki was determined as 200 nM.

In turn, `CC(C)[C@H](NC(=O)OCc1ccccc1)C(=O)N[C@@H](Cc1ccccc1)[C@@H](O)[C@@H](NCCc1c[nH]c2ccccc12)C(=O)N[C@H](C(=O)NCc1ccccc1)C(C)C` returned an IC50 in test [1] above 3000 nM. The same compound came in with a Ki in test [2] of 61 nM.

`CC(C)[C@H](NC(=O)OC(C)(C)C)C(=O)N[C@@H](Cc1ccccc1)[C@@H](O)[C@@H](NCc1ccccc1)C(=O)N[C@H](C(=O)NCc1ccccc1)C(C)C` had an IC50 in test [1] above 3000 nM. The same compound displayed a Ki in test [2] of 215 nM.

As to `CC(C)[C@H](NC(=O)OCc1ccccc1)C(=O)N[C@@H](Cc1ccccc1)[C@@H](O)[C@@H](NCc1ccccc1)C(=O)N[C@H](C(=O)OCc1nc2ccccc2[nH]1)C(C)C`, the IC50 in test [1] is above 3000 nM. For the same compound, the Ki in test [2] amounted to 29 nM.

Compound `CC(C)[C@H](NC(=O)OCc1ccccc1)C(=O)N[C@@H](Cc1ccccc1)[C@@H](O)[C@@H](NCc1ccccc1)C(=O)N[C@H](C(=O)NCc1ccccn1)C(C)C` displayed an IC50 in test [1] of 1140 nM. The compound also returned a Ki in test [2] of 12 nM.

In the case of `CC(C)[C@H](NC(=O)OCc1ccccc1)C(=O)N[C@@H](Cc1ccccc1)[C@@H](O)[C@@H](Nc1ccccc1)C(=O)N[C@H](C(=O)NCc1ccccc1)C(C)C`, 1340 nM corresponded to half-maximal inhibition in test [1] (IC50). The compound also showed a Ki in test [2] of 6.9 nM.

`CC(C)[C@H](NC(=O)CCc1nc2ccccc2[nH]1)C(=O)N[C@@H](Cc1ccccc1)[C@@H](O)[C@@H](NCc1ccccc1)C(=O)N[C@H](C(=O)NCc1ccccc1)C(C)C` displayed an IC50 in test [1] of 180 nM. The Ki in test [2] was 9.9 nM.

`CC(C)[C@H](NC(=O)OCc1ccccn1)C(=O)N[C@@H](Cc1ccccc1)[C@@H](O)[C@@H](NCc1ccccc1)C(=O)N[C@H](C(=O)NCc1ccccc1)C(C)C` gave an IC50 in test [1] of 350 nM. In test [2], this compound showed a Ki of 8.6 nM.

`CC(C)[C@H](NC(=O)[C@H](NCc1ccccc1)[C@H](O)[C@H](Cc1ccccc1)NC(=O)[C@H](CO)NC(=O)OCc1ccccc1)C(=O)NCc1ccccc1` displayed an IC50 in test [1] of 2500 nM. Further, in test [2], the Ki was 153 nM.

In test [1], `CC(C)[C@H](NC(=O)CCCCCN)C(=O)N[C@@H](Cc1ccccc1)[C@@H](O)[C@@H](NCc1ccccc1)C(=O)N[C@H](C(=O)NCc1ccccc1)C(C)C` registered an IC50 above 3000 nM. This compound also gave a Ki in test [2] of 33 nM.

In test [1], `CC(C)[C@H](NC(=O)OCc1ccccc1)C(=O)N[C@@H](Cc1ccccc1)[C@@H](O)[C@@H](NCCc1ccccc1)C(=O)N[C@H](C(=O)NCc1ccccc1)C(C)C` had an IC50 above 3000 nM. Besides, the Ki in test [2] turned out to be 34 nM.

In test [1], `CC[C@H](C)[C@H](NC(=O)[C@H](NCc1ccccc1)[C@H](O)[C@H](Cc1ccccc1)NC(=O)[C@@H](NC(=O)OCc1ccccc1)C(C)C)C(=O)NCc1ccccc1` displayed an IC50 above 3000 nM. In test [2], the Ki was above 3000 nM.

With `CCCCN[C@@H](C(=O)N[C@H](C(=O)NCc1ccccc1)C(C)C)[C@H](O)[C@H](Cc1ccccc1)NC(=O)[C@@H](NC(=O)OCc1ccccc1)C(C)C`, the IC50 in test [1] was above 3000 nM. The same compound returned a Ki in test [2] of 23 nM.

In the case of `CC(C)[C@H](NC(=O)OCc1ccccc1)C(=O)N[C@@H](Cc1ccccc1)[C@@H](O)[C@@H](NCc1ccc(Cl)cc1)C(=O)N[C@H](C(=O)NCc1ccccc1)C(C)C`, the IC50 in test [1] came out at 400 nM. This compound registered a Ki in test [2] of 17 nM.

In turn, `CC[C@H](NC(=O)OCc1ccccc1)C(=O)N[C@@H](Cc1ccccc1)[C@@H](O)[C@@H](NCc1ccccc1)C(=O)N[C@H](C(=O)NCc1ccccc1)C(C)C` had an IC50 in test [1] of 2000 nM. This compound came in with a Ki in test [2] of 17.1 nM.

As for `CC(C)[C@H](NC(=O)[C@H](NCc1ccccc1)[C@H](O)[C@H](Cc1ccccc1)NC(=O)[C@@H](NC(=O)N(C)Cc1nc2ccccc2[nH]1)C(C)C)C(=O)NCc1ccccc1`, 270 nM corresponded to half-maximal inhibition in test [1] (IC50). Also, in test [2], the affinity corresponds to a Ki of 10.2 nM.

In test [1], `CC(C)[C@H](NC(=O)OCc1ccccc1)C(=O)N[C@@H](Cc1ccccc1)[C@@H](O)[C@@H](NCc1ccccc1)C(=O)N[C@H](C(=O)NC(C)(C)C)C(C)C` had an IC50 above 3000 nM. The compound also displayed a Ki in test [2] of 72 nM.

In test [1], `CC(C)[C@H](NC(=O)OCc1ccccc1)C(=O)N[C@@H](Cc1ccccc1)[C@@H](O)[C@@H](NCc1ccccc1)C(=O)N[C@@H](C(=O)NCc1ccccc1)C(C)(C)C.CC(C)[C@H](NC(=O)OCc1ccccc1)C(=O)N[C@@H](Cc1ccccc1)[C@@H](O)[C@@H](NCc1ccccc1)C(=O)N[C@H](C(=O)NCc1ccccc1)C(C)(C)C` (stereo in doubt; 33(4:1)) returned an IC50 above 3000 nM. Further, in test [2], the Ki was above 3000 nM.
